The record followed here is ChEMBL document CHEMBL3097991, “A novel indigoid anti-tuberculosis agent” (Bioorg Med Chem Lett, 2014).

By MIC is commonly meant the smallest concentration in the dilution series that meets the test's criterion for growth inhibition. The term IC50 denotes the midpoint of a concentration-inhibition curve.

In brackets after ≈: the same amount, converted by molar mass.

The test system of experiment [1] is Mycobacterium tuberculosis. The experiment in a line: Antimicrobial activity against Mycobacterium tuberculosis H37Rv infected in african green monkey Vero cells. The experiment is classed as functional.
The subject of a further experiment is Vero. The experiment in a line: Cytotoxicity against african green monkey Vero cells. To be noted: Chlorocebus sabaeus. The experiment is classed as cell-based.
The subject of experiment [2] is Mycobacterium tuberculosis. The experiment in a line: Antimicrobial activity against Mycobacterium tuberculosis H37Rv in presence of 10% FBS. In kind it is functional.
Experiment [3] deals with Mycolicibacterium smegmatis. The experiment in a line: Antimicrobial activity against Mycobacterium smegmatis. The experiment is classed as functional.
In experiment [4] the test system is Mycobacterium tuberculosis. Nature of the experiment: Antimicrobial activity against Mycobacterium tuberculosis H37Rv in presence of 4% BSA. In kind it is functional.
Experiment [5] concerns Mycobacterium tuberculosis. Nature of the experiment: Antimicrobial activity against Mycobacterium tuberculosis H37Rv by low oxygen recovery assay. The experiment is classed as functional. The procedure, abridged: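 MIC determined against M. tuberculosis H37Rv held in the non-replicating phenotype under low oxygen, with growth assessed after recovery.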
In another experiment the test system is Candida albicans. Nature of the experiment: Antimicrobial activity against Candida albicans. The experiment is classed as functional.
Experiment [6] relates to Mycobacterium tuberculosis. The experiment in a line: Ratio of MIC for Mycobacterium tuberculosis H37Rv in presence of 10% FBS to MIC for Mycobacterium tuberculosis H37Rv. The experiment is classed as functional.
Another experiment has as its system Staphylococcus aureus. Nature of the experiment: Antimicrobial activity against Staphylococcus aureus. The experiment is classed as functional.
Experiment [7] has as its system Mycobacterium tuberculosis. Nature of the experiment: Ratio of MIC for Mycobacterium tuberculosis H37Rv in presence of 4% BSA to MIC for Mycobacterium tuberculosis H37Rv. The experiment is classed as functional.
In experiment [8] the test system is Mycobacterium tuberculosis. The experiment in a line: Ratio of MIC for Mycobacterium tuberculosis H37Rv by low oxygen recovery assay to MIC for Mycobacterium tuberculosis H37Rv. In kind it is functional.
A further experiment relates to Escherichia coli. Nature of the experiment: Antimicrobial activity against Escherichia coli. The experiment is classed as functional.

For `O=C1/C(=C2\Nc3ccccc3C2=O)Nc2ccccc21` [INDIGO], the MIC in [1] was more than 32 µM.
In the experiment with Vero, `NNC(=O)c1ccncc1` [ISONIAZID] came in with an IC50 of more than 100 µM. The MIC in experiment [2] is 0.24 µM; in experiment [3] it was 18.9 µM (≈ 2.59 µg/mL); in experiment [1], 0.22 µM (≈ 0.0302 µg/mL); in experiment [4], 0.45 µM; in experiment [5], more than 100 µM.
`CO[C@H]1/C=C/O[C@@]2(C)Oc3c(C)c(O)c4c(O)c(c(/C=N/N5CCN(C)CC5)c(O)c4c3C2=O)NC(=O)/C(C)=C\C=C\[C@H](C)[C@H](O)[C@@H](C)[C@@H](O)[C@@H](C)[C@H](OC(C)=O)[C@@H]1C` [RIFAMPIN] yielded an IC50 in the experiment with Vero of more than 182 µM. Moreover, the MIC was found to be 0.21 µM in experiment [2]; 16.7 µM (≈ 13.7 µg/mL) in [3]; 0.038 µM (≈ 0.0313 µg/mL) in [1]; 0.089 µM in experiment [4]; 0.49 µM (≈ 0.403 µg/mL) in experiment [5].
In [1], `O=C1Nc2ccccc2/C1=C1/Nc2ccccc2C1=O` [INDIRUBIN] had an MIC of more than 32 µM.
`O=C1Nc2ccccc2/C1=C1\C(=O)Nc2ccccc21` [ISOINDIGO] returned an MIC in [1] of 27 µM (≈ 7.08 µg/mL).
`O=C1C=Cc2nocc2/C1=C1/Nc2ccccc2C1=O`: the MIC is more than 50 µM against Candida albicans; 0.57 µM in experiment [2]; more than 50 µM in experiment [3]; more than 50 µM against Staphylococcus aureus; 0.57 µM (≈ 0.151 µg/mL) in experiment [1]; 2.1 µM in [4]. Also, the values for the MIC (in experiment [5]; against Escherichia coli) were 5.3 µM (≈ 1.4 µg/mL) and more than 50 µM, respectively. In the experiment on Vero, this molecule returned an IC50 of more than 32 µM. For the same molecule, the figures for the Ratio in [6], in [7] and in [8] were 1, 3.7 and 10, respectively.
